# Residues, ends and D or L forms follow the SMILES beside them.
# What was measured:
# Format in all cases: functional
# Rattus norvegicus [1] = organism: Rattus norvegicus; assay: Antiovulatory activity was expressed as the percentage of 9 rats blocked at a dose 7.5 ug.
# Procedure, shortened: (§1)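 Sprague-Dawley rats given peptide by subcutaneous injection at noon on the day of proestrus, in 40% propane-1,2-diol–0.9% saline vehicle. Oviducts examined for ova the following day.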
# Rattus norvegicus [2] = organism: Rattus norvegicus; assay: Antiovulatory activity was expressed as the percentage of 7 rats blocked at a dose 3 ug.; procedure, shortened: as §1
# Rattus norvegicus [3] = organism: Rattus norvegicus; assay: Antiovulatory activity was expressed as the percentage of 16 rats blocked at a dose 1 ug.; procedure, shortened: as §1
# Rattus norvegicus [4] = organism: Rattus norvegicus; assay: Antiovulatory activity was expressed as the percentage of 12 rats blocked at a dose 0.5 ug.; details: in the assay text read “14 rats” for “12 rats”; procedure, shortened: as §1
# Rattus norvegicus [5] = organism: Rattus norvegicus; assay: Antiovulatory activity was expressed as the percentage of 10 rats blocked at a dose 0.5 ug.; procedure, shortened: as §1
# Rattus norvegicus [6] = organism: Rattus norvegicus; assay: Antiovulatory activity was expressed as the percentage of 9 rats blocked at a dose 1 ug.; procedure, shortened: as §1
# Rattus norvegicus [7] = organism: Rattus norvegicus; assay: Antiovulatory activity was expressed as the percentage of 8 rats blocked at a dose 7.5 ug.; procedure, shortened: as §1
# Rattus norvegicus [8] = organism: Rattus norvegicus; assay: Antiovulatory activity was expressed as the percentage of 9 rats blocked at a dose 0.5 ug.; procedure, shortened: as §1
# Rattus norvegicus [9] = organism: Rattus norvegicus; assay: Antiovulatory activity was expressed as the percentage of 11 rats blocked at a dose 0.5 ug.; procedure, shortened: as §1
# Rattus norvegicus [10] = organism: Rattus norvegicus; assay: Antiovulatory activity was expressed as the percentage of 8 rats blocked at a dose 3 ug.; procedure, shortened: as §1
# Rattus norvegicus [11] = organism: Rattus norvegicus; assay: Antiovulatory activity was expressed as the percentage of 11 rats blocked at a dose 1 ug.; procedure, shortened: as §1
# Rattus norvegicus [12] = organism: Rattus norvegicus; assay: Antiovulatory activity was expressed as the percentage of 13 rats blocked at a dose 1 ug.; procedure, shortened: as §1
# Rattus norvegicus [13] = organism: Rattus norvegicus; assay: Antiovulatory activity was expressed as the percentage of 10 rats blocked at a dose 1.5 ug.; procedure, shortened: as §1
# Rattus norvegicus [14] = organism: Rattus norvegicus; assay: Antiovulatory activity was expressed as the percentage of 9 rats blocked at a dose 3 ug.; procedure, shortened: as §1
# Rattus norvegicus [15] = organism: Rattus norvegicus; assay: Antiovulatory activity was expressed as the percentage of 10 rats blocked at a dose 3 ug.; procedure, shortened: as §1
# Rattus norvegicus [16] = organism: Rattus norvegicus; assay: Antiovulatory activity was expressed as the percentage of 10 rats blocked at a dose 1 ug.; procedure, shortened: as §1
smiles,measurement,setting,value
CC(=O)N[C@H](Cc1ccc2ccccc2c1)C(=O)N[C@H](Cc1ccc2ccccc2c1)C(=O)N[C@H](Cc1c(F)c(F)c(F)c(F)c1F)C(=O)N[C@@H](CO)C(=O)N[C@@H](Cc1ccc(O)cc1)C(=O)N[C@H](CCCN=C(N)N)C(=O)N[C@@H](Cc1ccccc1)C(=O)N[C@@H](CCCN=C(N)N)C(=O)N1CCC[C@H]1C(=O)N[C@H](C)C(N)=O,Antiovulatory activity,Rattus norvegicus [1],0%
CC(=O)N[C@H](Cc1ccc2ccccc2c1)C(=O)N[C@H](Cc1ccc(O)cc1)C(=O)N[C@H](Cc1ccccc1)C(=O)N[C@@H](CO)C(=O)N[C@@H](Cc1ccc(O)cc1)C(=O)N[C@H](CCCN=C(N)N)C(=O)N[C@@H](Cc1ccccc1)C(=O)N[C@@H](CCCN=C(N)N)C(=O)N1CCC[C@H]1C(=O)N[C@H](C)C(N)=O,Antiovulatory activity,Rattus norvegicus [2],14%
same,Antiovulatory activity,Rattus norvegicus [3],0%
CC(=O)N[C@H](Cc1ccc2ccccc2c1)C(=O)N[C@H](Cc1ccc(Cl)cc1)C(=O)N[C@H](Cc1ccc(O)cc1)C(=O)N[C@@H](CO)C(=O)N[C@@H](Cc1ccc(O)cc1)C(=O)N[C@H](CCCN=C(N)N)C(=O)N[C@@H](Cc1ccccc1)C(=O)N[C@@H](CCCN=C(N)N)C(=O)N1CCC[C@H]1C(=O)N[C@H](C)C(N)=O,Antiovulatory activity,Rattus norvegicus [4],86%
CC(=O)N[C@H](Cc1ccc2ccccc2c1)C(=O)N[C@H](Cc1ccc(Cl)cc1)C(=O)N[C@H](Cc1ccccc1)C(=O)N[C@@H](CO)C(=O)N[C@@H](Cc1ccc(O)cc1)C(=O)N[C@H](CCCN=C(N)N)C(=O)N[C@@H](Cc1ccccc1)C(=O)N[C@@H](CCCN=C(N)N)C(=O)N1CCC[C@H]1C(=O)N[C@H](C)C(N)=O,Antiovulatory activity,Rattus norvegicus [5],10%
same,Antiovulatory activity,Rattus norvegicus [6],56%
CC(=O)N[C@H](Cc1ccc(Cl)cc1)C(=O)N[C@H](Cc1ccc(Cl)cc1)C(=O)N[C@H](Cc1c[nH]c2ccccc12)C(=O)N[C@@H](CO)C(=O)N[C@@H](Cc1ccc(O)cc1)C(=O)N[C@H](Cc1ccc2ccccc2c1)C(=O)N[C@@H](Cc1ccccc1)C(=O)N[C@@H](CCCN=C(N)N)C(=O)N1CCC[C@H]1C(=O)N[C@H](C)C(N)=O,Antiovulatory activity,Rattus norvegicus [7],0%
CC(=O)N[C@H](Cc1ccc2ccccc2c1)C(=O)N[C@H](Cc1ccccc1)C(=O)N[C@H](Cc1ccccc1)C(=O)N[C@@H](CO)C(=O)N[C@@H](Cc1ccc(O)cc1)C(=O)N[C@H](CCCN=C(N)N)C(=O)N[C@@H](Cc1ccccc1)C(=O)N[C@@H](CCCN=C(N)N)C(=O)N1CCC[C@H]1C(=O)N[C@H](C)C(N)=O (HELM PEPTIDE1{[ac].[O=C([C@@H](Cc1ccc2ccccc2c1)N[*:1])[*:2]].[dF].[dF].S.Y.[dR].F.R.P.[dA].[am]}$$$$V2.0),Antiovulatory activity,Rattus norvegicus [8],56%
same,Antiovulatory activity,Rattus norvegicus [6],100%
CC(=O)N[C@H](Cc1ccc2ccccc2c1)C(=O)N[C@H](Cc1ccc(Cl)cc1)C(=O)N[C@H](Cc1c[nH]c2ccccc12)C(=O)N[C@@H](CO)C(=O)N[C@@H](Cc1ccc(O)cc1)C(=O)N[C@H](CCCN=C(N)N)C(=O)N[C@@H](Cc1ccccc1)C(=O)N[C@@H](CCCN=C(N)N)C(=O)N1CCC[C@H]1C(=O)N[C@H](C)C(N)=O (HELM PEPTIDE1{[ac].[O=C([C@@H](Cc1ccc2ccccc2c1)N[*:1])[*:2]].[O=C([C@@H](Cc1ccc(Cl)cc1)N[*:1])[*:2]].[dW].S.Y.[dR].F.R.P.[dA].[am]}$$$$V2.0),Antiovulatory activity,Rattus norvegicus [9],64%
CC(=O)N[C@H](Cc1ccc2ccccc2c1)C(=O)N[C@H](Cc1ccc2ccccc2c1)C(=O)N[C@H](Cc1ccc(O)cc1)C(=O)N[C@@H](CO)C(=O)N[C@@H](Cc1ccc(O)cc1)C(=O)N[C@H](CCCN=C(N)N)C(=O)N[C@@H](Cc1ccccc1)C(=O)N[C@@H](CCCN=C(N)N)C(=O)N1CCC[C@H]1C(=O)N[C@H](C)C(N)=O,Antiovulatory activity,Rattus norvegicus [10],38%
same,Antiovulatory activity,Rattus norvegicus [11],9%
same,Antiovulatory activity,Rattus norvegicus [1],100%
CC(=O)N[C@H](Cc1ccc2ccccc2c1)C(=O)N[C@H](Cc1ccc(Cl)cc1)C(=O)N[C@H](Cc1c[nH]c2ccccc12)C(=O)N[C@@H](CO)C(=O)N[C@@H](Cc1ccc(O)cc1)C(=O)N[C@H](CCCN=C(N)N)C(=O)N[C@@H](CC(C)C)C(=O)N[C@@H](CCCN=C(N)N)C(=O)N1CCC[C@H]1C(=O)N[C@H](C)C(N)=O (HELM PEPTIDE1{[ac].[O=C([C@@H](Cc1ccc2ccccc2c1)N[*:1])[*:2]].[O=C([C@@H](Cc1ccc(Cl)cc1)N[*:1])[*:2]].[dW].S.Y.[dR].L.R.P.[dA].[am]}$$$$V2.0),Antiovulatory activity,Rattus norvegicus [12],77%
CC(=O)N[C@H](Cc1ccc(Cl)cc1)C(=O)N[C@H](Cc1ccc(Cl)cc1)C(=O)N[C@H](Cc1c[nH]c2ccccc12)C(=O)N[C@@H](CO)C(=O)N[C@@H](Cc1ccc(O)cc1)C(=O)N[C@H](CCCN=C(N)N)C(=O)N[C@@H](CC(C)C)C(=O)N[C@@H](CCCN=C(N)N)C(=O)N1CCC[C@H]1C(=O)N[C@H](C)C(N)=O (HELM PEPTIDE1{[ac].[O=C([C@@H](Cc1ccc(Cl)cc1)N[*:1])[*:2]].[O=C([C@@H](Cc1ccc(Cl)cc1)N[*:1])[*:2]].[dW].S.Y.[dR].L.R.P.[dA].[am]}$$$$V2.0),Antiovulatory activity,Rattus norvegicus [13],10%
same,Antiovulatory activity,Rattus norvegicus [14],67%
CC(=O)N[C@H](Cc1ccc(Cl)cc1)C(=O)N[C@H](Cc1ccc(Cl)cc1)C(=O)N[C@H](Cc1c[nH]c2ccccc12)C(=O)N[C@@H](CO)C(=O)N[C@@H](Cc1ccc(O)cc1)C(=O)N[C@H](CCCN=C(N)N)C(=O)N[C@@H](Cc1ccccc1)C(=O)N[C@@H](CCCN=C(N)N)C(=O)N1CCC[C@H]1C(=O)N[C@H](C)C(N)=O (HELM PEPTIDE1{[ac].[O=C([C@@H](Cc1ccc(Cl)cc1)N[*:1])[*:2]].[O=C([C@@H](Cc1ccc(Cl)cc1)N[*:1])[*:2]].[dW].S.Y.[dR].F.R.P.[dA].[am]}$$$$V2.0),Antiovulatory activity,Rattus norvegicus [15],100%
same,Antiovulatory activity,Rattus norvegicus [16],70%
CC(=O)N[C@H](Cc1ccc2ccccc2c1)C(=O)N[C@H](Cc1ccccc1)C(=O)N[C@H](Cc1ccccc1)C(=O)N[C@@H](CO)C(=O)N[C@@H](Cc1ccc(O)cc1)C(=O)N[C@H](CCCN=C(N)N)C(=O)N[C@@H](CC1CCCCC1)C(=O)N[C@@H](CCCN=C(N)N)C(=O)N1CCC[C@H]1C(=O)N[C@H](C)C(N)=O,Antiovulatory activity,Rattus norvegicus [5],80%
CC(=O)N[C@H](Cc1ccc2ccccc2c1)C(=O)N[C@H](Cc1ccc2ccccc2c1)C(=O)N[C@H](Cc1ccc2ccccc2c1)C(=O)N[C@@H](CO)C(=O)N[C@@H](Cc1ccc(O)cc1)C(=O)N[C@H](CCCN=C(N)N)C(=O)N[C@@H](Cc1ccccc1)C(=O)N[C@@H](CCCN=C(N)N)C(=O)N1CCC[C@H]1C(=O)N[C@H](C)C(N)=O,Antiovulatory activity,Rattus norvegicus [14],15%

# From ChEMBL document CHEMBL1123924, “Structure-activity studies of antagonists of luteinizing hormone-releasing hormone with emphasis on the amino-terminal region” (1987)
